According to ChEMBL document CHEMBL1156653, “Bioactive asterric acid derivatives from the Antarctic ascomycete fungus Geomyces sp” (J Nat Prod, 2008):
≈ marks a conversion by molar mass, not a printed value.

Experiments:
Type in all cases: functional, organism-based
Escherichia coli = experiment: Antimicrobial activity against Escherichia coli CGMCC 1.2340
Method in brief: (§1)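 Bacteria grown on Mueller-Hinton agar, then in broth at 37 °C for 24 h. Final suspension was 10^6 cells/mL in MHB. Samples were 10 mg/mL DMSO stocks, serially diluted and tested in triplicate. Absorbance at 595 nm was read after incubation. IC50 came from plotting inhibition rate vs concentration. MIC was the lowest concentration completely inhibiting growth.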

Streptococcus pneumoniae = experiment: Antimicrobial activity against Streptococcus pneumoniae CGMCC 1.1692; method in brief: as §1
Staphylococcus aureus = experiment: Antimicrobial activity against Staphylococcus aureus ATCC 6538; method in brief: as §1
Aspergillus fumigatus = experiment: Antifungal activity against Aspergillus fumigatus ATCC 10894
Method in brief: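 A. fumigatus grown on potato dextrose agar, then in broth at 28 °C for 48 h. Final inoculum was 10^4 mycelial fragments/mL in PDB. Samples were 10 mg/mL DMSO stocks, serially diluted and tested in triplicate. A595 was read after incubation. IC50 came from the inhibition-rate vs concentration plot. MIC was the lowest concentration giving complete growth inhibition.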

Structure (SMILES) | IC50 (Escherichia coli) | IC50 (Streptococcus pneumoniae) | IC50 (Staphylococcus aureus) | IC50 (Aspergillus fumigatus) | MIC (Aspergillus fumigatus) | MIC (Escherichia coli) | MIC (Streptococcus pneumoniae) | MIC (Staphylococcus aureus)
CCCCOC(=O)c1c(O)cc(C)cc1Oc1c(OC)cc(O)cc1C(=O)OC [BUTYL ASTERRATE] | > 50 µM | > 50 µM | > 50 µM | > 50 µM | – | – | – | –
COC(=O)c1cc(OC(=O)c2c(O)cc(C)cc2Oc2c(OC)cc(O)cc2C(=O)OC)cc(OC)c1Oc1cc(C)cc(O)c1C(=O)O [GEOMYCIN B] | – | – | – | 0.86 µM | 29.5 µM (≈ 20 µg/mL) | – | – | –
COC(=O)C1=CC(=O)C=C(OC)[C@]12Oc1cc(C)cc(OC(=O)c3c(O)cc(C)cc3Oc3c(OC)cc(O)cc3C(=O)OC)c1C2=O [GEOMYCIN C] | 12.9 µM | 36.2 µM | 17.3 µM | – | – | 30.3 µM (≈ 20 µg/mL) | 152 µM (≈ 100 µg/mL) | 75.8 µM (≈ 50.1 µg/mL)
CCOC(=O)c1c(O)cc(C)cc1Oc1c(OC)cc(O)cc1C(=O)OC [ETHYL ASTERRATE] | > 50 µM | > 50 µM | > 50 µM | > 50 µM | – | – | – | –
CN[C@@H]1[C@H](O[C@H]2[C@H](O[C@H]3[C@H](O)[C@@H](O)[C@H](N=C(N)N)[C@@H](O)[C@@H]3N=C(N)N)O[C@@H](C)[C@]2(O)C=O)O[C@@H](CO)[C@H](O)[C@H]1O [STREPTOMYCIN] | 1.05 µM | – | – | – | – | 11.2 µM (≈ 6.51 µg/mL) | – | –
OC(Cn1cncn1)(Cn1cncn1)c1ccc(F)cc1F [FLUCONAZOLE] | – | – | – | 7.35 µM | 163 µM (≈ 50 µg/mL) | – | – | –
COC(=O)c1cc(OC(=O)c2c(O)cc(C)cc2Oc2c(OC)cc(O)cc2C(=O)OC)cc(OC)c1Oc1cc(C)cc(O)c1C(=O)OC [GEOMYCIN A] | > 50 µM | > 50 µM | > 50 µM | > 50 µM | – | – | – | –
